Data set [1] in a line: Octanol-phosphate buffer partition co-efficient, log D of the compound at pH 7.4 after 2 hrs by LC-MS/MS-based shake flask method. It is filed as physicochemical. The method, boiled down: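 Distribution between octanol and water at pH 7.4.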
Data set [2] in a line: Aqueous solubility of the compound in pH 7.4 phosphate buffer measured after 24 hrs by LC-MS/MS-based shake flask method. Format: physicochemical.
Data set [3] addresses T1, Arachidonate 5-lipoxygenase-activating protein (Homo sapiens) (UniProt P20292).
T1 sequence (whole entry): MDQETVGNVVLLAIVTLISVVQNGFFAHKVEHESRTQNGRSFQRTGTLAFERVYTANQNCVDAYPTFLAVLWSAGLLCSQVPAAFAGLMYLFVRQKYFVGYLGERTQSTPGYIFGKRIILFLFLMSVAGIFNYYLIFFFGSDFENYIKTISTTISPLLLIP
The data set can be described thus: Inhibition of FLAP in human whole blood assessed as reduction in calcium ionophore-stimulated LTB4 production preincubated for 4 hrs followed by calcium ionophore stimulation and measured after 20 mins by EIA. It is filed as tissue-based. The method, boiled down: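 Fresh human whole blood was incubated with compound for 4 h, then stimulated with calcium ionophore, and LTB4 production was measured as the 5-LO pathway read-out. IC50 was also converted to a free value: IC50 × (Fu/100), where Fu = 100 − human plasma protein binding (%).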

Data set [4] is described as follows: Intrinsic clearance in human hepatocytes assessed per million cells at 1 uM measured after 2 to 60 mins by LC-MS/MS analysis. Format: ADME, cell-based, Hepatocyte. As to conditions: read-out: CLH.
A short description of data set [5]: Intrinsic clearance in rat hepatocytes assessed per million cells at 1 uM measured after 2 to 60 mins by LC-MS/MS analysis. It is filed as ADME, cell-based, Hepatocyte. The note with it: read-out: CLH. The method, boiled down:
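Rat hepatocyte incubation of the compound; intrinsic clearance measured after incubation.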

Data set [6] in a line: Passive apparent permeability across apical to basolateral side in human Caco2 cells at pH 6.5. It is filed as ADME, cell-based. The note with it: Caco-2, pH 6.5. The procedure, abridged: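 Passive permeability across Caco-2 monolayers, measured in the A to B direction at pH 6.5.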
Data set [7] is described as follows: Mutagenicity in Salmonella typhimurium TA98 in presence of rat S9 fraction by Ames test. Format: toxicity, subcellular. The note with it: salmonella enterica subsp. enterica serovar typhimurium. The method, boiled down: (§1)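 Ames bacterial mutagenicity test in S. typhimurium TA98 and TA100. Run with and without metabolic activation by rat S9 fraction.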
Data set [8] is described as follows: Mutagenicity in Salmonella typhimurium TA98 in absence of rat S9 fraction by Ames test. Format: toxicity. As to conditions: salmonella enterica subsp. enterica serovar typhimurium. The method, boiled down: as §1
A short description of data set [9]: Mutagenicity in Salmonella typhimurium TA100 in presence of rat S9 fraction by Ames test. It is filed as toxicity, subcellular. As to conditions: salmonella enterica subsp. enterica serovar typhimurium. The method, boiled down:
as §1

Data set [10] in a line: Mutagenicity in Salmonella typhimurium TA100 in absence of rat S9 fraction by Ames test. Format: toxicity. The note with it: salmonella enterica subsp. enterica serovar typhimurium. The method, boiled down: as §1
In data set [11] the target is T2, Arachidonate 5-lipoxygenase-activating protein (Homo sapiens, UniProt P20292).
T2 sequence (P20292 whole entry): T1 sequence (whole entry)
Put plainly: Inhibition of [3H]MK0591 binding to human FLAP expressed in […] cell membranes measured after 60 to 80 mins by microbeta scintillation counting method.

The subject of a further data set is THP-1. The data set can be described thus: Cytotoxicity against human THP1 cells assessed as reduction in cell viability measured after 48 hrs by resazurin assay. Format: cell-based. As to conditions: THP-1, 48 h.
A further data set has as its system HepG2. The data set can be described thus: Cytotoxicity against human HepG2 cells assessed as reduction in ATP depletion in presence of glucose/galactose. It is filed as cell-based.
For data set [12], the target named is Prostaglandin G/H synthase 1 (Homo sapiens) (UniProt P23219). Put plainly: Activity at COX1 in human whole blood assessed as effect on […] production by EIA. Format: tissue-based.
Sequence of Prostaglandin G/H synthase 1 (Homo sapiens) (P23219 whole entry): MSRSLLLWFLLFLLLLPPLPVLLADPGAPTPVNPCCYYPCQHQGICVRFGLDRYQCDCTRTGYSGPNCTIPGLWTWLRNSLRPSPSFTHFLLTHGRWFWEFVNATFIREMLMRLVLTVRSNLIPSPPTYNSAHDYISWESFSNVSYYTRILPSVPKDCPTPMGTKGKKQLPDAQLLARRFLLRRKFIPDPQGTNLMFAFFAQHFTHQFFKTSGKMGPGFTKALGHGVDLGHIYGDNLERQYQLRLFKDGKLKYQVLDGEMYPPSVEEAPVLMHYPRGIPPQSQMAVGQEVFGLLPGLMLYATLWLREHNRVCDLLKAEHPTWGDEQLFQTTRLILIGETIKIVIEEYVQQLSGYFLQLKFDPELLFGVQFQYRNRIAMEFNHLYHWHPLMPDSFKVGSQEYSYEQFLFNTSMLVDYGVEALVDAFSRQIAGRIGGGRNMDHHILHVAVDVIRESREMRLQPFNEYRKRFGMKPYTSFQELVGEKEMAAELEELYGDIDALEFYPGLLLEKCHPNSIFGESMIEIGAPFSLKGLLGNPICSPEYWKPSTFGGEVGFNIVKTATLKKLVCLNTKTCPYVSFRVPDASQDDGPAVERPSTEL
Data set [13] concerns the target T3, Prostaglandin G/H synthase 2 (Homo sapiens) (UniProt P35354).
T3 sequence (whole entry): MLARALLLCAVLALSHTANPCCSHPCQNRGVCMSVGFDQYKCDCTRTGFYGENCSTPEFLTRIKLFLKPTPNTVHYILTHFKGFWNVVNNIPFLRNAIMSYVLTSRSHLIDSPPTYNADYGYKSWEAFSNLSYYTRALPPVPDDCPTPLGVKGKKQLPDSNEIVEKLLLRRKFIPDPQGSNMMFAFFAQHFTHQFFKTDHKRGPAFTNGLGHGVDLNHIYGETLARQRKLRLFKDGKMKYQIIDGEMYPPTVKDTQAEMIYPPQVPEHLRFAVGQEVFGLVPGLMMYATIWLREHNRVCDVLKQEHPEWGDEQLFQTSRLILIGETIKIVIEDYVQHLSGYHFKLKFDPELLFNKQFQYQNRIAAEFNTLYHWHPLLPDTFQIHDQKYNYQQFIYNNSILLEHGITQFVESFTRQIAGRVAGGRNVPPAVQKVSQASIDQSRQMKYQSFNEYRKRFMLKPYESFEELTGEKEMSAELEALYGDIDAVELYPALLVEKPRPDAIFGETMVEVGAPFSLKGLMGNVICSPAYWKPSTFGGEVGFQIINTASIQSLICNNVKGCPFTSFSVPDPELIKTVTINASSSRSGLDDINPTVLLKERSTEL
The data set can be described thus: Activity at COX2 in human whole blood assessed as effect on LPS-induced PGE2 production preincubated for 15 mins followed by LPS-stimulation and measured after overnight incubation by EIA. It is filed as tissue-based.

In brackets after ≈: the same amount, converted by molar mass. Activity calls are given as the source filed them. The rule behind the calls is not given here.

On to `CCn1ncc(NC(=O)[C@@H]2CCCC[C@H]2C(=O)c2ccc(-c3cc(C)n[nH]3)cc2)c1C(N)=O`, for which the logD at 2 h in data set [1] worked out at 2.9. The solubility (thermodynamic) at 24 h in data set [2] was 329 µM (≈ 148 µg/mL). Also, the fIC50 in data set [3] was determined as 16 nM. Besides, the hepatocyte CLint at 1 µM turned out to be 4.9 µL/min/1e6 cells in [4] and 8.6 µL/min/1e6 cells in data set [5]. Moreover, the Papp A→B in data set [6] amounted to 9.2 ×10⁻⁶ cm/s. Besides, the Activity entry in data set [7], in data set [8], in data set [9] and in data set [10] was “Toxic” in each case.

Regarding `Cc1cc(-c2ccc(C(=O)[C@@H]3CCCC[C@H]3C(=O)Nc3cnn(C)c3C(N)=O)cc2)[nH]n1`, the logD at 2 h in data set [1] came out at 2.6. The same molecule displayed a solubility (thermodynamic) at 24 h in data set [2] of 475 µM (≈ 206 µg/mL). The fIC50 in data set [3] was determined as 13 nM. The values for the hepatocyte CLint at 1 µM in data set [4] and in data set [5] were 3 µL/min/1e6 cells and 6.5 µL/min/1e6 cells, respectively. Moreover, in data set [6], the apical-to-basolateral permeability (Papp A→B) turned out to be 2.6 ×10⁻⁶ cm/s. The Activity entry in data set [7], in data set [8], in [9] and in data set [10] was “Toxic” each time.

On to `Cc1cc(-c2ccc(C(=O)[C@@H]3CCCC[C@H]3C(=O)Nc3c(C(N)=O)n[nH]c3C)cc2)n[nH]1`, for which the fIC50 in [3] turned out to be 96 nM.

On to `Cc1cc(-c2ccc(C(=O)[C@@H]3CCCC[C@H]3C(=O)Nc3cnn(C)c3C(=O)NO)cc2)[nH]n1`, for which the logD at 2 h in data set [1] amounted to 2.1. The solubility (thermodynamic) at 24 h in [2] is 224 µM (≈ 101 µg/mL). In data set [11], this molecule displayed an IC50 of 47 nM.

Consider `Cc1cc(-c2ccc(C(=O)[C@@H]3CCCC[C@H]3C(=O)Nc3cn(C)nc3C(N)=O)cc2)[nH]n1`, for which the fIC50 in [3] was determined as 22 nM.

`Cc1cc(-c2ccc(C(=O)[C@@H]3CCCC[C@H]3C(=O)Nc3cnn(C)c3C(=O)O)cc2)[nH]n1` yielded a logD at 2 h in [1] of 0.2. This molecule returned a thermodynamic solubility at 24 h in [2] of 599 µM (≈ 261 µg/mL). For the same molecule, in data set [11], the IC50 was found to be 17 nM. In addition, the fIC50 in data set [3] came out at 570 nM. Besides, the hepatocyte CLint at 1 µM in [4] worked out at 3.2 µL/min/1e6 cells. Besides, in [6], the Papp A→B stood at 0.21 ×10⁻⁶ cm/s.

Take `Cc1cc(-c2ccc(C(=O)[C@@H]3CCCC[C@H]3C(=O)Nc3cnn(C)c3S(N)(=O)=O)cc2)n[nH]1`: in [3], the fIC50 was found to be 6.5 nM. In addition, the IC50 in the data set with THP-1 and with HepG2 was over 250000 nM each time. The result in data set [12] and in data set [13] was inactive.

For `Cc1cc(-c2ccc(C(=O)[C@@H]3CCCC[C@H]3C(=O)Nc3cn(C)nc3C(N)=O)cc2)n[nH]1`, the thermodynamic solubility at 24 h in data set [2] is 60 µM (≈ 26.1 µg/mL). Besides, the hepatocyte CLint at 1 µM worked out at 12.4 µL/min/1e6 cells in data set [4] and 14 µL/min/1e6 cells in data set [5]. Moreover, the Activity result in data set [7], in data set [8], in [9] and in data set [10] was “Non-Toxic” in each case.

In turn, `Cc1cc(-c2ccc(C(=O)[C@@H]3CCCC[C@H]3C(=O)Nc3c(C(N)=O)n[nH]c3C)cc2)[nH]n1` yielded a pH-dependent lipophilicity (logD) at 2 h in data set [1] of 2.3. For the same molecule, the thermodynamic solubility at 24 h in data set [2] amounted to 402 µM (≈ 175 µg/mL). Moreover, the hepatocyte CLint at 1 µM in [4] is 6.7 µL/min/1e6 cells; in [5], 14.4 µL/min/1e6 cells. In addition, in [6], the apparent permeability from apical to basolateral (Papp A→B) turned out to be 0.15 ×10⁻⁶ cm/s.

Take `Cc1cc(-c2ccc(C(=O)[C@@H]3CCCC[C@H]3C(=O)Nc3c(C)nn(C)c3C(N)=O)cc2)n[nH]1`: in data set [1], the logD at 2 h came out at 2.6. In data set [2], this molecule had a solubility (thermodynamic) at 24 h of 399 µM (≈ 179 µg/mL). This molecule also registered an IC50 in data set [11] of 101 nM. In addition, the fIC50 in data set [3] was 8 nM. Also, the hepatocyte CLint at 1 µM is under 1 µL/min/1e6 cells in data set [4] and 5.7 µL/min/1e6 cells in data set [5]. The apical-to-basolateral permeability (Papp A→B) in data set [6] stood at 1.4 ×10⁻⁶ cm/s. The Activity result in [7], in data set [8], in [9] and in data set [10] was “Toxic” each time.

In [1], `Cc1cc(-c2ccc(C(=O)[C@@H]3CCCC[C@H]3C(=O)Nc3cnn(CC(N)=O)c3)cc2)[nH]n1` returned a log distribution coefficient (logD) at 2 h of 2.1. The solubility (thermodynamic) at 24 h in [2] came out at 496 µM (≈ 216 µg/mL). For the same molecule, the IC50 in data set [11] is 241 nM. For the same molecule, the fIC50 in data set [3] worked out at 487 nM.

`Cc1cc(-c2ccc(C(=O)[C@@H]3CCCC[C@H]3C(=O)Nc3cn(C)nc3C)cc2)n[nH]1` displayed a logD at 2 h in data set [1] of 3.1. The molecule also displayed a thermodynamic solubility at 24 h in data set [2] of 225 µM (≈ 91.2 µg/mL). Besides, the half-maximal inhibitory concentration (IC50) in [11] came out at 59 nM. Besides, in [3], the fIC50 was 7.4 nM. Besides, the hepatocyte CLint at 1 µM in data set [4] is 4 µL/min/1e6 cells; in data set [5], 12.8 µL/min/1e6 cells. In addition, in data set [6], the apparent permeability from apical to basolateral (Papp A→B) was 20.5 ×10⁻⁶ cm/s. Besides, the Activity result in data set [7], in data set [8], in data set [9] and in data set [10] was “Non-Toxic” throughout.

The record behind these values is ChEMBL document CHEMBL4393654, “Discovery and Early Clinical Development of an Inhibitor of 5-Lipoxygenase Activating Protein (AZD5718) for Treatment of Coronary Artery Disease” (J Med Chem, 2019).
